Measurements from different studies.
Target: Platelet-derived growth factor receptor beta (PDGFRB, Homo sapiens, UniProt P09619)

| SMILES | read-out | action | technique | endpoint | result |
| --- | --- | --- | --- | --- | --- |
| Cc1cc(Nc2cc3ncccc3c(N[C@@H]3C[C@H]4CC[C@@H](C3)N4CCC#N)n2)n[nH]1 | binding | – | competition with immobilised ligand | Kd | 68 nM |
| C=CC(=O)Nc1cccc(CN2C(=O)N(c3c(Cl)c(OC)cc(OC)c3Cl)Cc3cnc(NCCCCN(CC)CC)nc32)c1 | binding | – | competition with immobilised ligand | Kd | 480 nM |
| CCN1CCN(Cc2ccc(C(=O)Nc3ccc(C)c(Oc4ccc5c(c4)CC(=O)N5)c3)cc2C(F)(F)F)CC1 | enzyme activity | inhibitor | – | IC50 | > 10000 nM |
| Cc1cnc(-c2ccc(-c3ccc(NC(=O)Nc4c(F)cc(F)cc4F)cc3F)c3c2C(=O)NC3)[nH]1 | binding | – | competition with immobilised ligand | Kd | 0.4 nM |
| COc1ccc2c(Oc3ccc4c(C(=O)Nc5ccccc5N)cccc4c3)ccnc2c1 | enzyme activity | inhibitor | – | IC50 | 93 nM |
| Cc1ccc(NC(=O)c2ccc(C)c(C(F)(F)F)c2)cc1C#Cc1nn(C2CCC(O)CC2)c2ncnc(N)c12 (centres unmarked) | enzyme activity | inhibitor | radiometric | IC50 | > 10000 nM |
| Cc1ccc(NC(=O)c2ccc(CN3CCS(=N)(=O)CC3)cc2)cc1Nc1nccc(-c2cccnc2)n1 | binding | – | competition with immobilised ligand | Kd | 19 nM |
| FC(F)(F)c1ccc(CNc2ccc(Cc3c[nH]c4ncc(Cl)cc34)cn2)cn1 | enzyme activity | inhibitor | – | IC50 | 8 nM |
